The list is not random: actives were taken first. Their share in the collection is about 1.1%.
NR2E3 ag-1: agonists of human nuclear receptor NR2E3 | AID 2300 | inhibition of corepressor binding, % at 4.78 µM | GST-NR2E3/biotin-RetCOR TR-FRET, 1536-well | Q9Y5X4 | 0.12% of 320,000 active;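 active means percent inhibition above the cutoff of mean plus 3 SD of all tested compounds, set per screening campaign, cut at about 20% in these data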
Target sequence (Q9Y5X4 whole entry, looked up): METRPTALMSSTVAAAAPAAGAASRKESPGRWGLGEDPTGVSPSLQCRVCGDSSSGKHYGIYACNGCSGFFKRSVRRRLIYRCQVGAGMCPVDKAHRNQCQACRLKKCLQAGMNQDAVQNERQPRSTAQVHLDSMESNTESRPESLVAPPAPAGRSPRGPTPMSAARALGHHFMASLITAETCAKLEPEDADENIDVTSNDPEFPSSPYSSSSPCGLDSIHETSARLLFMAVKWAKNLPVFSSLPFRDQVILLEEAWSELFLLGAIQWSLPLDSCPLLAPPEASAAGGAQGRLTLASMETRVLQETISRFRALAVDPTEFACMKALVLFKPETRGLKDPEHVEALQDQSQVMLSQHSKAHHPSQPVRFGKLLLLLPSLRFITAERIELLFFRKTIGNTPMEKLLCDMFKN
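System: GST-NR2E3 and biotin-RetCOR proteins; probe or stimulus: 7 nM biotin-RetCOR; doses: compound at 4.8 µM, single dose; schedule: Compound–protein incubation for 5 h at 4 °C; detection: time-resolved FRET; read-out: percent inhibition; controls: biotin wells as high control, 0.6% DMSO wells as low control; format: 1536-well plates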
MT1-MMP act inh: blocks activation of human MT1-MMP; P50281; HT1080 RFP-PRO-GFP cells, GFP/RFP ratio fluorescence, overnight; percent of plate control window, DMSO zero; GFP/RFP ratio change, % at 20 µM; 0.061% of 360,000 active; AID 651647;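 active means GFP/RFP ratio change of at least 30% with cell ATP level not reduced by more than half and red fluorescence within 50% of control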
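Test system: HT1080 cells expressing an RFP-PRO-GFP fluorescent reporter construct / Compound dosing: single-point 20 µM compound, 1% DMSO / Schedule: cells overnight before dosing, compound overnight, 37 °C, 5% CO2 / Evaluation: GFP/RFP fluorescence ratio / Control set: DMSO and RFP-L50D-GFP cell wells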
core dimer inh: HCV core protein dimerization inhibition; 0.33% of 300,000 active; inhibition, % at 5 µM; TR-FRET GST/Flag-core106 dimerization, 1536-well; AID 1899;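 active means inhibition above the mean of all tested compounds plus 3 SD, set per screening campaign, cut at about 45% in these data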
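assay system = GST-tagged and Flag-tagged HCV core protein residues 1-106 | controls = unlabelled core106 and no-GST-core106 wells | incubation = compound-protein-antibody incubation 4 h at 22.5 °C | probe or stimulus = Eu donor and XL665 acceptor anti-tag antibodies | read-out = % inhibition based on acceptor/donor emission ratio | signal = TR-FRET 671 and 617 nm emission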
NR2E3 ag-2: human photoreceptor-specific nuclear receptor agonism. Q9Y5X4. CHO-S Gal4-NCOR/VP16-NR2E3 two-hybrid, luciferase. inhibition of corepressor binding, % at 3.98 µM. 0.35% of 360,000 active;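 active means inhibition above the mean of all tested compounds plus 3 SD, cut at about 70% in these data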;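 further: higher means lower luciferase signal from less NR2E3 corepressor binding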
Vif imaging: blocks HIV Vif function; inhibition, % at 7.49 µM; 0.35% of 340,000 active; HEK293T cells, Vif self-association by quenched fluorescence, imaging, 24 h; in the data active means inhibition above about 50%, passing the limit was not always enough
DAGLB inh: diacylglycerol lipase beta (human) inhibition | Q8NCG7 | HEK293T DAGLB membrane lysate, EnzChek fluorogenic substrate | inhibition, % at 5.17 µM | 0.059% of 340,000 active | AID 504411; in the data active means inhibition above about 34%
Numbers stand for hits.

How did CN(Cc1ccc(Cl)cc1Cl)C(=O)c1cccc(S(=O)(=O)N2CCN(c3ccccc3)CC2)c1 do in these assays?
NR2E3 ag-1: inactive; MT1-MMP act inh: inactive; core dimer inh: inactive; NR2E3 ag-2: inactive; Vif imaging: inactive; DAGLB inh: inactive

How did Cc1cc(C(=O)OCC(=O)c2ccc(Cl)c([N+](=O)[O-])c2)c2cccc(C)c2n1 do in these assays?
NR2E3 ag-1: inactive; MT1-MMP act inh: inactive; core dimer inh: 46; NR2E3 ag-2: inactive; Vif imaging: inactive; DAGLB inh: inactive

What do the screens show for `Cc1cc(/C=C2\SC(=Nc3ccccc3)NC2=O)c(C)n1-c1ccc(S(N)(=O)=O)cc1`?
NR2E3 ag-1: inactive; MT1-MMP act inh: inactive; core dimer inh: 63; NR2E3 ag-2: inactive; Vif imaging: inactive; DAGLB inh: inactive

How did CC(C)(C)C(=O)COC(=O)c1c2c(nc3ccccc13)CCC2 do in these assays?
NR2E3 ag-1: inactive; MT1-MMP act inh: inactive; core dimer inh: 54; NR2E3 ag-2: inactive; Vif imaging: inactive; DAGLB inh: inactive

How did CCc1ccccc1NC(=O)NC1CCCCCCC1 do in these assays?
MT1-MMP act inh: inactive; NR2E3 ag-2: inactive; Vif imaging: inactive; DAGLB inh: inactive

Results for O=C(c1ccccc1)C1OC1C(=O)c1ccccc1 (stereo unspecified) ?
MT1-MMP act inh: inactive; NR2E3 ag-2: inactive; Vif imaging: 73; DAGLB inh: inactive

Results for Cc1ccc(NC(=O)CCCN2C(=O)/C(=C/C=C/c3ccccc3)SC2=S)cc1 ?
NR2E3 ag-1: inactive; MT1-MMP act inh: inactive; core dimer inh: 57; NR2E3 ag-2: inactive; Vif imaging: inactive; DAGLB inh: inactive

What do the screens show for `Cc1onc(-c2c(F)cccc2Cl)c1C(=O)NC(=S)NCc1cccnc1`?
NR2E3 ag-1: inactive; MT1-MMP act inh: inactive; core dimer inh: inactive; NR2E3 ag-2: inactive; Vif imaging: inactive; DAGLB inh: inactive

How did COc1cc(/C=C2\SC(=S)N(CCC(=O)Nc3ccccc3)C2=O)cc(OC)c1OC do in these assays?
NR2E3 ag-1: inactive; MT1-MMP act inh: inactive; core dimer inh: inactive; NR2E3 ag-2: inactive; Vif imaging: inactive; DAGLB inh: inactive

Results for CCc1c(C)nc2ncnn2c1NCCc1ccc(OC)c(OC)c1 ?
NR2E3 ag-1: inactive; MT1-MMP act inh: inactive; core dimer inh: inactive; NR2E3 ag-2: inactive; Vif imaging: inactive; DAGLB inh: inactive

Results for COc1cc(C(=O)Nc2nnc(C3CC3)s2)ccc1OCc1c(C)noc1C ?
NR2E3 ag-1: inactive; MT1-MMP act inh: inactive; core dimer inh: inactive; NR2E3 ag-2: inactive; Vif imaging: inactive; DAGLB inh: inactive

Results for Cc1ccc2cc(C#N)c(NCc3ccccc3)nc2c1 ?
NR2E3 ag-1: inactive; MT1-MMP act inh: inactive; core dimer inh: 48; NR2E3 ag-2: inactive; Vif imaging: inactive; DAGLB inh: inactive

How did COc1ccccc1-c1nc(S(=O)(=O)c2ccc(Cl)cc2)c(N(C)C)o1 do in these assays?
NR2E3 ag-1: inactive; MT1-MMP act inh: inactive; core dimer inh: inactive; NR2E3 ag-2: inactive; Vif imaging: 53; DAGLB inh: inactive

How did COc1ccc(/C=C2\CN(Cc3ccccc3)C/C(=C\c3ccc(OC)c(O)c3)C2=O)cc1O do in these assays?
NR2E3 ag-1: inactive; MT1-MMP act inh: inactive; core dimer inh: inactive; NR2E3 ag-2: inactive; Vif imaging: 59; DAGLB inh: inactive

Results for Cc1ccc(S(=O)(=O)N2CCN(C(=O)COC(=O)/C=C/c3cccc([N+](=O)[O-])c3)CC2)c(C)c1 ?
MT1-MMP act inh: inactive; NR2E3 ag-2: inactive; Vif imaging: inactive; DAGLB inh: inactive

How did Cc1cc(O)c2c(c1O)C(=O)[C@]13C(=C2O)C(=O)[C@@H]2[C@@H](O)[C@H]1[C@@H]1[C@H](O)[C@H]3C(=O)C3=C(O)c4c(O)cc(C)c(O)c4C(=O)[C@]312 do in these assays?
MT1-MMP act inh: inactive; NR2E3 ag-2: 101; Vif imaging: inactive; DAGLB inh: inactive

Results for CCCCOc1cccc2c(=O)n(CC(=O)Nc3ccc4c(c3)OCCO4)ccc12 ?
MT1-MMP act inh: inactive; NR2E3 ag-2: inactive; Vif imaging: 73

How did COc1ccccc1-n1c(=O)c(C#N)c(-c2ccc([N+](=O)[O-])cc2)c2cc(C(=O)c3cc(F)ccc3O)cnc21 do in these assays?
NR2E3 ag-1: inactive; MT1-MMP act inh: inactive; core dimer inh: 49; NR2E3 ag-2: inactive; Vif imaging: inactive; DAGLB inh: inactive

Results for Cc1c(C(=O)N/N=C/c2cccnc2)nnn1-c1nonc1N ?
NR2E3 ag-1: inactive; MT1-MMP act inh: inactive; core dimer inh: inactive; NR2E3 ag-2: inactive; Vif imaging: inactive; DAGLB inh: inactive

How did CC(C)N(C)c1ncnc2c1ncn2[C@H]1CN(CCc2ccccc2)C[C@@H](CO)O1 do in these assays?
MT1-MMP act inh: inactive; NR2E3 ag-2: inactive; Vif imaging: inactive

How did COc1cccc(-c2sc3ccc(OC)cc3c2-c2ccc(OCCN3CCOCC3)cc2)c1 do in these assays?
MT1-MMP act inh: inactive; NR2E3 ag-2: inactive; Vif imaging: inactive; DAGLB inh: inactive

Results for CCCSc1nc2c([nH]1)c(=O)n(C)c(=S)n2C ?
MT1-MMP act inh: inactive; NR2E3 ag-2: inactive; Vif imaging: inactive; DAGLB inh: inactive

Results for CCCCN1C(=O)/C(=C/C=C2\Oc3ccccc3N2CC)SC1=S ?
MT1-MMP act inh: inactive; NR2E3 ag-2: inactive; Vif imaging: 69; DAGLB inh: inactive

How did COC(=O)c1ccc(C(=O)OC)c(NC(=O)COC(=O)C23CC4CC(CC(O)(C4)C2)C3)c1 do in these assays?
NR2E3 ag-1: inactive; MT1-MMP act inh: inactive; core dimer inh: inactive; NR2E3 ag-2: inactive; Vif imaging: 52; DAGLB inh: inactive

How did COc1ccc(NC(=O)CCC(=O)N/N=C/c2cn(C)nc2C)cc1 do in these assays?
NR2E3 ag-1: inactive; MT1-MMP act inh: inactive; core dimer inh: inactive; NR2E3 ag-2: inactive; Vif imaging: 54

How did Cc1cccc(NS(=O)(=O)c2ccc(C(=O)N3CCCCCC3)cc2)c1C do in these assays?
NR2E3 ag-1: inactive; MT1-MMP act inh: inactive; core dimer inh: inactive; NR2E3 ag-2: inactive; Vif imaging: inactive; DAGLB inh: inactive

How did O=c1[nH]c(SCC2CCCCO2)nc2ccccc12 (stereo unspecified) do in these assays?
NR2E3 ag-1: inactive; MT1-MMP act inh: inactive; core dimer inh: inactive; NR2E3 ag-2: inactive; Vif imaging: inactive; DAGLB inh: inactive

How did Cc1ccccc1S(=O)(=O)NC(=O)C1(C)CCN1C(=O)CCc1cccs1 (stereo unspecified) do in these assays?
MT1-MMP act inh: inactive; NR2E3 ag-2: inactive; Vif imaging: 68

Screens: PubChem BioAssay, several laboratories
